Compounds with a hit are over-represented: about 2.6% of the library has one in this group of screens.
SIAE inh = human SIAE inhibitors, primary screen, biochemical, fluorescence polarization, FP-Rh probe, 1536-well HTS. SIAE FP-Rh probe binding. hit rate 0.69% among 370,000. AID 1053197, 2014. Sialate O-acetylesterase (Homo sapiens), Q9HAT2. inhibition, % at 9.66 µM;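 active means inhibition above a cutoff: mean of compounds within the control limits plus 3 SD of those, cut at about 17% in these data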;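 further: 0% = plate median of compound wells and 100% = probe without SIAE protein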
mABHD4 FP = ABHD4 inhibitors, primary screen, biochemical, fluorescence polarization, mouse | (Lyso)-N-acylphosphatidylethanolamine lipase (Mus musculus), Q8VD66 | purified mABHD4, FP-Rh probe fluorescence polarization | inhibition, % at 8.92 µM | hit rate 0.54% among 370,000;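 active means inhibition exceeding the mean over every tested compound plus 3 SD, cut at about 30% in these data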;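 further: 0% = plate median of compound wells and 100% = S159A mutant with DMSO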
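System: mouse ABHD4 enzyme, wild type / Medium: HEPES pH 7.0, NaCl, Pluronic buffer / Reagent: FP-Rh activity-based fluorescent probe / Control set: S159A mutant high control, sample median low control / Detection: fluorescence polarization with parallel and perpendicular emission, 525/598 nm / Schedule: 45 min + 60 min at 25 °C / Compound dosing: 8.92 µM, single dose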
TCR CD3 inh = inhibitors of human TCR-CD3 interaction, primary screen, biochemical, fluorescence, TAMRA-labeled TCR probe; hit rate 0.37% among 360,000; T-cell receptor (TCR); inhibition, % at 9.4 µM; in the data active means inhibition above about 19%;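 further: recombinant mutant TCR 2C K166C tagged with TAMRA read by polarization; 0% = receptor in buffer alone and 100% = receptor with positive control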
HTRA1 inhibitor = HTRA1 serine protease inhibitors, primary screen, biochemical, fluorescence polarization, HTS. Q92743. recombinant HTRA1, FP-rhodamine activity-based probe. inhibition, % at 5.96 µM. hit rate 0.5% among 340,000; in the data active means inhibition above about 36%;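 further: 0% = enzyme with DMSO and 100% = wells lacking enzyme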
Target sequence (Q92743 whole entry, looked up): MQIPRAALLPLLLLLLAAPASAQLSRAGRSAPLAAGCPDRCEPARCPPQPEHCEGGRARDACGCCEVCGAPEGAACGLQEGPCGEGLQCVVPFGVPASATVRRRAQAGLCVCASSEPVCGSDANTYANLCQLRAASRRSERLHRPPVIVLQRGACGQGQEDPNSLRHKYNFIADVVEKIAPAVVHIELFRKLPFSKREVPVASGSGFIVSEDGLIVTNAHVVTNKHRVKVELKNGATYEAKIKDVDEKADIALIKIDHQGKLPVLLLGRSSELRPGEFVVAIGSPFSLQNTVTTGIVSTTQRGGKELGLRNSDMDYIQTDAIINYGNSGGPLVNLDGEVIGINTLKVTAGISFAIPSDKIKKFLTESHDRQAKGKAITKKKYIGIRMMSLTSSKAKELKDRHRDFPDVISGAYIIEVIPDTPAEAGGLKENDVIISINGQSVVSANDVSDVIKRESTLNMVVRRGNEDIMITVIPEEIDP
PRMT1 inh = PRMT1 methyltransferase inhibitors, primary screen, biochemical, fluorescence polarization | inhibition, % at 2.79 µM | Protein arginine N-methyltransferase 1 (Homo sapiens), Q99873 | recombinant PRMT1, activity-based probe fluorescence polarization | AID 652257, 2013 | hit rate 1.3% among 370,000;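 active means inhibition above about 21% made by adding two undisclosed values, limit read from the data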
PRMT1 confirm = PRMT1 methyltransferase inhibitors, confirmation, biochemical, fluorescence polarization, triplicate; shares compounds with PRMT1 inh; recombinant His-PRMT1, activity-based probe fluorescence polarization; inhibition, % at 2.79 µM; hit rate 42% among 3,300;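 active means mean inhibition across replicates above the hit cutoff derived for the earlier primary screen, cut at about 22% in these data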
* marks the source's active call; other numbers are inactive results; nt = no result given; ! = not active in a repeat.

SMILES | SIAE inh | mABHD4 FP | TCR CD3 inh | HTRA1 inhibitor | PRMT1 inh | PRMT1 confirm
Cc1cccc(-c2nnc(SCC(=O)Nc3ccc(-c4nc5ccc(C)cc5s4)cc3)n2Cc2ccco2)c1 | -21 | -22 | nt | nt | 41* | 1
COc1cccc(C(=O)n2ccc3ccc(-c4ccc5ccn(C(=O)c6cccc(OC)c6)c5c4)cc32)c1 | -9 | -2 | nt | nt | 0 | nt
CCCN(CCC)S(=O)(=O)c1ccc(C(=O)NCc2n[nH]c(=S)n2-c2ccc(Cl)c(Cl)c2)cc1 | 6 | -1 | 3 | -9 | 29* | 14
O=[N+]([O-])c1cc(-c2csc(NC(CO)c3nc4ccccc4n3CCOCCO)n2)ccc1Cl (stereo unspecified) | 6 | 13 | 7 | -9 | 37* | 10
COc1ccccc1Nc1ccc(C(=O)O)cc1[N+](=O)[O-] | 10 | 10 | 0 | 6 | -4 | nt
CN(C)c1ccc(S(=O)(=O)NCC(=O)NCc2ccccc2)cc1[N+](=O)[O-] | -1 | 2 | 3 | 2 | 27* | 26*
COc1ccc(CN2C(=O)c3cccnc3C2Nc2ccc(OC)c(Cl)c2)cc1 (stereo unspecified) | 3 | -2 | 6 | -3 | 0 | nt
Cc1ccc(CNC(=O)c2c(-c3ccccc3)sc3ccccc23)o1 | 0 | -28 | 1 | -18 | 39* | 1
Nc1ccn([C@@H]2O[C@H](C(=O)N[C@H](Cc3ccccc3)C(=O)N3CCN(CCO)CC3)[C@@H](O)[C@H]2O)c(=O)n1 | 5 | 4 | 0 | nt | 3 | nt
O=c1c2ccccc2nnn1CSc1nc2ccccc2c(=O)n1CCCO | -7 | 0 | -5 | -2 | 25* | 0
CCOC(=O)c1c(NS(=O)(=O)c2ccc(Br)cc2)sc2c1CCC2 | -2 | 29 | 4 | 15 | 27* | 13
COc1ccc(S[C@]2(C(=O)N3CCCC3)CC(=O)N(C(=O)C3CC3)[C@@H]2c2ccc(OC)cc2)cc1 | -2 | -1 | nt | nt | 38* | 36*
Cn1c(N)c(C(=O)COC(=O)c2ccc(OC(F)F)cc2)c(=O)n(C)c1=O | 0 | 4 | 3 | 0 | -1 | nt
O=C(CCc1c[nH]c2ccccc12)Nc1ccc(Nc2cccnc2)cc1 | 11 | 9 | -4 | nt | -2 | nt
NS(=O)(=O)c1ccc(N/C=C\C(=O)c2ccc(F)cc2)cc1 | -7 | -6 | 7 | -7 | 0 | nt
COc1ccc(C=Nn2c(-c3ccc(F)cc3)n[nH]c2=S)c(OC)c1OC | 7 | -2 | nt | nt | 30* | 6
CCOC(=O)c1c(/N=C/c2cc([N+](=O)[O-])ccc2O)sc(C)c1C | -12 | -19 | -29 | 1 | 29* | -2
Cc1cc(=O)oc2cc(OCC(=O)OCC(=O)NCCc3ccccc3)ccc12 | -3 | -4 | 6 | 3 | 27*! | -2
C[C@@H]1CN([C@@H](C)CO)C(=O)CCCn2cc(nn2)CO[C@H]1CN(C)C(=O)c1ccncc1 | 3 | -1 | 1 | nt | 1 | nt
CCN(CC)c1ccc(/C=N/n2c(-c3ccccc3Br)n[nH]c2=S)cc1 | 4 | -3 | -3 | -6 | 25* | 8
COc1ccc(NC(=O)CC2SC(=O)NC2=O)cc1 (stereo unspecified) | 0 | 4 | 2 | 9 | 53* | 66*
Cc1ccccc1-c1nc2ccccc2c(=O)n1/N=C/c1ccccc1[N+](=O)[O-] | 0 | -3 | -1 | -5 | 31* | 17
CS(=O)(=O)c1ccc(S(=O)CC(=O)OCc2ccccc2)c([N+](=O)[O-])c1 (stereo unspecified) | 5 | 1 | -10 | 1 | 66* | 34*
O=C(CN1C(=O)/C(=C/c2ccco2)SC1=S)Nc1ccc(C(=O)O)c(O)c1 | -22 | -22 | -2 | -17 | 52* | 35*

Source: PubChem
